In ChEMBL document CHEMBL4627300, “Discovery of 1,8-naphthyridin-2-one derivative as a potent and selective sphingomyelin synthase 2 inhibitor” (Bioorg Med Chem, 2020):
Values after ≈ are worked out from the molar mass of the structure shown. Active and inactive are the calls of the source. The calls are words filed in the database; no cut-off is given here.

Tests used:
[1] = Permeability of compound in buffer solution at pH 7.4 by PAMPA method; format: ADME; details: read-out: permeability
Outline: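 Membrane permeability measured at pH 7.4.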

[2] = Aqueous solubility of DMSO dissolved compound in buffer solution at pH 6.8 by LC-MS/MS analysis; format: physicochemical
Outline: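 Compound in DMSO added to aqueous buffer at pH 6.8 and incubated. Precipitate removed by filter-plate filtration; dissolved compound in filtrate quantified by LC/MS/MS.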

[3] = biological target: T1, Phosphatidylcholine:ceramide cholinephosphotransferase 2 (Mus musculus, UniProt Q9D4B1); assay: Inhibition of mouse recombinant C-terminal FLAG-tagged SMS2 expressed in mammalian expression system using C14-phosphatidylcholineD72 and C17-ceramide pre-incubated for 60 mins followed by incubation with substrate for 30 mins measured by RapidFire/MS assay
T1 sequence (Q9D4B1 whole entry): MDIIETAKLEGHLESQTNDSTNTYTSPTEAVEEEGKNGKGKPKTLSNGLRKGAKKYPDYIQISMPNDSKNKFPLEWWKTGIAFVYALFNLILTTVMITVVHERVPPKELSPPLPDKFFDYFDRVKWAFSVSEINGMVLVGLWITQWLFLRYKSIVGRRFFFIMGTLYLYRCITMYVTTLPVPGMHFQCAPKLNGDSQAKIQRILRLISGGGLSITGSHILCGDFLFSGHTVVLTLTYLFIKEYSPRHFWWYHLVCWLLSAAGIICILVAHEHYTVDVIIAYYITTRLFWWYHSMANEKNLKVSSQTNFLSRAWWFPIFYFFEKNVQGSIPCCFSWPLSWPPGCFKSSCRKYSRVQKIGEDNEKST
Outline: (§1)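 C-terminal FLAG-tagged full-length SMS (human SMS1, mouse SMS2, human SMS2) transiently expressed in FreeStyle293 cells for 2 days; total membranes isolated by ultracentrifugation. Enzyme (30 µg/mL) preincubated 60 min with compound, then reacted 30 min at room temperature. Buffer: KCl, 0.1% BSA, 0.03% NP-40 substitute, 1 mM DTT, 10% DMSO. Substrates: 50 µM C14-PC-D72 and 1 µM C17-ceramide. Stopped with 2-propanol/formic acid containing C17-SM internal standard. Product C17-SM-d13 measured by RapidFire SPE and positive SRM MS. % inhibition calculated from peak area ratios against vehicle and no-reaction controls.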

[4] = biological target: T2, Phosphatidylcholine:ceramide cholinephosphotransferase 1 (Homo sapiens, UniProt Q86VZ5); assay: Inhibition of human recombinant C-terminal FLAG-tagged SMS1 expressed in mammalian expression system using C14-phosphatidylcholineD72 and C17-ceramide pre-incubated for 60 mins followed by incubation with substrate for 30 mins measured by RapidFire/MS assay; outline: as §1
T2 sequence (Q86VZ5 whole entry): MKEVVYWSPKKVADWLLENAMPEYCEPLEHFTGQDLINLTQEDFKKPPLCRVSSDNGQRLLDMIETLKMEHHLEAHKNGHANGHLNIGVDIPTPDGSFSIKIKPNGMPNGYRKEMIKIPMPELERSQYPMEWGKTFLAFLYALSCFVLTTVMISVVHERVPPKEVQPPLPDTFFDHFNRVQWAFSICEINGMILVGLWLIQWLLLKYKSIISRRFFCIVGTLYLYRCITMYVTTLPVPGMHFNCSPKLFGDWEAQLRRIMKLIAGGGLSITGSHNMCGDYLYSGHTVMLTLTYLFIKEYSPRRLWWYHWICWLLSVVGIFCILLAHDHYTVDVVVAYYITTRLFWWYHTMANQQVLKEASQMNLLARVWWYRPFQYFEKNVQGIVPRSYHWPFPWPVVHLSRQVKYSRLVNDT

[5] = biological target: T3, Phosphatidylcholine:ceramide cholinephosphotransferase 2 (Homo sapiens, UniProt Q8NHU3); assay: Inhibition of human recombinant C-terminal FLAG-tagged SMS2 expressed in Freestyle293 cell membrane using C14-phosphatidylcholineD72 and C17-ceramide pre-incubated for 60 mins followed by incubation with substrate for 30 mins measured by RapidFire/MS assay; outline: as §1
T3 sequence (Q8NHU3 whole entry): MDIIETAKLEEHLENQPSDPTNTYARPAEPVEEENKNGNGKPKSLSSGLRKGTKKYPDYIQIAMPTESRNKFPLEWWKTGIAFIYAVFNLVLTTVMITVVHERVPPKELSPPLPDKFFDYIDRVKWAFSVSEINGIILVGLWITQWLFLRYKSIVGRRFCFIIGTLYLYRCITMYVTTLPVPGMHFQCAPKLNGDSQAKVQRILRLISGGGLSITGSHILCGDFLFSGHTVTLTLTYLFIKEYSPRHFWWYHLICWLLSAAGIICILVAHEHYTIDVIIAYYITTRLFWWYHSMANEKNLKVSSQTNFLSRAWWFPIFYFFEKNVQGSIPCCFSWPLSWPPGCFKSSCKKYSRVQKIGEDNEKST

[6] = Inhibition of SMS (unknown origin); design: species or system Homo sapiens
[7] = Tmax in KK-AY/Ta mouse at 100 mg/kg, po; format: ADME, organism-based; details: in vivo
Outline: (§2)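 Single 100 mg/kg dose given orally or subcutaneously to KK-Ay/Ta mice. Plasma drug concentration followed to 24 h. […] MRT is the mean residence time.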

[8] = AUC (0 to 24 hrs) in KK-AY/Ta mouse at 100 mg/kg, po; format: ADME, organism-based; design: dose 100 mg/kg, time < 24 hr, route oral; details: in vivo; outline: as §2
[9] = Drug concentration in KK-AY/Ta mouse at 100 mg/kg, po measured upto 24 hrs; format: ADME, organism-based; details: in vivo, read-out: Drug uptake; outline: as §2
[10] = MRT in KK-AY/Ta mouse at 100 mg/kg, sc; format: ADME, organism-based; details: in vivo; outline: as §2
[11] = Tmax in KK-AY/Ta mouse at 100 mg/kg, sc; format: ADME, organism-based; details: in vivo; outline: as §2
[12] = MRT in KK-AY/Ta mouse at 100 mg/kg, po; format: ADME, organism-based; details: in vivo; outline: as §2
[13] = AUC (0 to 24 hrs) in KK-AY/Ta mouse at 100 mg/kg, sc; format: ADME, organism-based; design: time < 24 hr, dose 100 mg/kg, route subcutaneous; details: in vivo; outline: as §2
Mus musculus [14] = assay: In vivo inhibition of SMS2 in KK-AY/Ta mouse assessed as decrease in hepatic SM (22:00) levels at 100 mg/kg, sc qd for 7 days measured after last dosing by LC/MS analysis; format: functional, organism-based
Outline: (§3)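 Male KK-Ay/Ta mice, 10 weeks old, dosed orally or subcutaneously once or twice daily for 7 days; vehicle-treated controls. Livers removed under anesthesia the morning after the last dose. Tissue homogenized in isopropanol (100 mg/mL) by ball-mill and centrifuged; supernatant SM (22:0) measured by reverse-phase LC/MS.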

Mus musculus [15] = assay: In vivo inhibition of SMS2 in KK-AY/Ta mouse assessed as decrease in hepatic SM (22:00) levels at 100 mg/kg, po qd for 7 days measured after last dosing by LC/MS analysis; format: functional, organism-based; outline: as §3
[16] = Cmax in KK-AY/Ta mouse at 100 mg/kg, po; format: ADME, organism-based; design: dose 100 mg/kg, route oral; details: in vivo; outline: as §2
Mus musculus [17] = assay: In vivo inhibition of SMS2 in KK-AY/Ta mouse assessed as decrease in hepatic SM (22:00) levels at 200 mg/kg, po bid for 7 days measured after last dosing by LC/MS analysis; format: functional, organism-based; outline: as §3
[18] = Drug concentration in KK-AY/Ta mouse at 100 mg/kg, sc measured upto 24 hrs; format: ADME, organism-based; details: in vivo, read-out: Drug uptake; outline: as §2
Mus musculus [19] = assay: In vivo inhibition of SMS2 in KK-AY/Ta mouse assessed as decrease in hepatic SM (22:00) levels at 200 mg/kg, sc bid for 7 days measured after last dosing by LC/MS analysis; format: functional, organism-based; outline: as §3
[20] = Cmax in KK-AY/Ta mouse at 100 mg/kg, sc; format: ADME, organism-based; design: dose 100 mg/kg, route subcutaneous; details: in vivo; outline: as §2

| SMILES | Papp [1] [×10⁻⁶ cm/s] | solubility kinetic [2] [µg/mL] | IC50 [3] [nM] | IC50 [4] [nM] | IC50 [5] [nM] | further results |
| --- | --- | --- | --- | --- | --- | --- |
| CN(Cc1cc(C(F)(F)F)cc(C(F)(F)F)c1)C(=O)c1c(OCCCC2CCN(C(=O)OC3(C)CC3)CC2)c2cccnc2n(C)c1=O | 72.1 | < 0.3 | 3 | 850 | 47 | – |
| COc1cc(CN(C)C(=O)c2c(OCCCC3CCN(C(=O)OC(C)(C)C)CC3)c3cnccc3n(C)c2=O)cc(OC)c1 | 26 | 33 (≈ 54.2 µM) | 340 | > 100000 | 1600 | – |
| CN(Cc1cc(C(F)(F)F)cc(C(F)(F)F)c1)C(=O)c1c(N2CCC(OCc3ccccc3)C2)c2ccccc2n(C)c1=O (centres undefined) | – | – | 660 | 15000 | 610 | – |
| COc1cc(CN(C)C(=O)c2c(OCCCC3CCN(C(=O)OC(C)(C)C)CC3)c3ccccc3n(C)c2=O)cc(OC)c1 | 29.5 | 1.8 (≈ 2.96 µM) | 19 | 19000 | 91 | – |
| COc1cc(CN(C)C(=O)c2c(OCCCC3CCN(C(=O)OC4(C)CC4)CC3)c3cccnc3n(C)c2=O)cc(OC)c1 | 20 | 16 (≈ 26.4 µM) | 14 | 18000 | 300 | – |
| S=C(S)OC1C[C@H]2C[C@@H]1[C@H]1CCC[C@@H]21 (some centres undefined) | – | – | – | – | – | IC50 [6]: > 100000 nM |
| CCOc1cc(CN(C)C(=O)c2c(OCCCC3CCN(C(=O)OC(C)(C)C)CC3)c3ccccc3n(C)c2=O)cc(OCC)c1 | 27.5 | < 0.08 | 51 | 15000 | 380 | – |
| CN(Cc1cc(C(F)(F)F)cc(C(F)(F)F)c1)C(=O)c1c(OCCCC2CCN(C(=O)OC(C)(C)C)CC2)c2ccccc2n(C)c1=O | 1.1 | < 0.16 | 7.7 | 3400 | 30 | – |
| COc1cc(CN(C)C(=O)c2c(OCCCC3CCN(C(=O)OC(C)(C)C)CC3)c3cccnc3n(C)c2=O)cc(OC)c1 | 24.1 | 7.3 (≈ 12 µM) | 32 | 10000 | 130 | – |
| COc1cc(CN(C)C(=O)c2c(OCCCC3CCN(C(=O)OC4(C)CC4)CC3)c3cccnc3n(C)c2=O)cc(C(F)(F)F)c1 | 42.4 | 0.79 (≈ 1.23 µM) | 2.2 | 2400 | 45 | Tmax [7]: 0.83 h; AUC(0-t) at 24 h [8]: 18000 ng·h/mL; concentration at 24 h [9]: 7 ng/mL; MRT [10]: 9.4 h; Tmax [11]: 8 h; MRT [12]: 3 h; AUC(0-t) at 24 h [13]: 12000 ng·h/mL; inhibition (Mus musculus [14]): Active; inhibition (Mus musculus [15]): inactive; Cmax [16]: 6500 ng/mL; inhibition (Mus musculus [17]): inactive; concentration at 24 h [18]: 230 ng/mL; inhibition (Mus musculus [19]): Active; Cmax [20]: 700 ng/mL |

Now from value to compound, other results behind:

| Papp [1] [×10⁻⁶ cm/s] | solubility kinetic [2] [µg/mL] | IC50 [3] [nM] | IC50 [4] [nM] | IC50 [5] [nM] | SMILES | further results |
| --- | --- | --- | --- | --- | --- | --- |
| – | – | – | > 100000 | 2100 | CCCOc1c(C(=O)N(C)Cc2cc(C(F)(F)F)cc(C(F)(F)F)c2)c(=O)n(C)c2ccccc12 | – |
| – | – | 590 | 22000 | 380 | CN(Cc1cc(C(F)(F)F)cc(C(F)(F)F)c1)C(=O)c1c(OCCOCc2ccccc2)c2ccccc2n(C)c1=O | – |
| – | – | 1100 | > 100000 | – | CN(Cc1cc(C(F)(F)F)cc(C(F)(F)F)c1)C(=O)c1c(N2CCCC2)c2ccccc2n(C)c1=O | – |
| – | – | 240 | 25000 | 120 | CN(Cc1cc(C(F)(F)F)cc(C(F)(F)F)c1)C(=O)c1c(OCCCC(F)(F)F)c2ccccc2n(C)c1=O | – |
| – | – | 120 | 14000 | 210 | CN(Cc1cc(C(F)(F)F)cc(C(F)(F)F)c1)C(=O)c1c(OCCCc2ccccc2)c2ccccc2n(C)c1=O | – |
| – | – | – | > 100000 | 11000 | CN(Cc1cc(C(F)(F)F)cc(C(F)(F)F)c1)C(=O)c1c(N2CCCCC2)c2ccccc2n(C)c1=O | – |
| – | – | 190 | 14000 | 480 | CN(Cc1cc(C(F)(F)F)cc(C(F)(F)F)c1)C(=O)c1c(OCCCC2CCCCC2)c2ccccc2n(C)c1=O | – |
| – | – | 260 | > 100000 | 350 | CC(C)CCOc1c(C(=O)N(C)Cc2cc(C(F)(F)F)cc(C(F)(F)F)c2)c(=O)n(C)c2ccccc12 | – |
